From ChEMBL document CHEMBL1134845, “Syntheses and biological activities of a novel group of steroidal derived inhibitors for human Cdc25A protein phosphatase” (J Med Chem, 2001)
Each block holds one compound with its values, some of them ahead of it.

Tests used:
[1] = target: T1, M-phase inducer phosphatase 1 (Homo sapiens, UniProt P30304); experiment: Inhibitory activity tested against cell division cycle 25A (assay using p-nitrophenyl phosphate (pNPP) as substrate)
T1 sequence (P30304 whole entry): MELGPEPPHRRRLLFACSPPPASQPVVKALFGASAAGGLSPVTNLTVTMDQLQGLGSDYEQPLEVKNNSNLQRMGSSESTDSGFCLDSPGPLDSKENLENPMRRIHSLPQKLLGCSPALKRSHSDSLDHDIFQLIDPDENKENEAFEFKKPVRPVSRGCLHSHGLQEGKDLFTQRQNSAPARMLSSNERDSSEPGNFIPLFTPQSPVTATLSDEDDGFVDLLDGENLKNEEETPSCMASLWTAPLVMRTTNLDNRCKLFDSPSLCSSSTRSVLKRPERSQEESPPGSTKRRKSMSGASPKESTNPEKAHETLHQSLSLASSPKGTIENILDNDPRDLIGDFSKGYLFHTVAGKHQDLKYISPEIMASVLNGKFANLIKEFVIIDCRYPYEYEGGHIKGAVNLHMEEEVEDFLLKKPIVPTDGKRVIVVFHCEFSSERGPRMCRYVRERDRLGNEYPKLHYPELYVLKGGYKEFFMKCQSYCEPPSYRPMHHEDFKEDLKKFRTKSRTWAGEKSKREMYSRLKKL

[2] = tested on: HCC 2998; experiment: Growth inhibitory activity was determined against HCC2998 cancer cell line colon cancer; format: functional, Homo sapiens
Procedure, shortened: (§1)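 NCI 60 human tumour cell line screen run at the National Cancer Institute. Cell growth and viability read with the protein stain sulforhodamine B, which binds basic amino acids of cells left attached after washing. […] MG MID is the mean GI50 calculated over all panels.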

[3] = tested on: SN12C; experiment: Growth inhibitory activity was determined against SN12C cancer cell line of Renal cancer; format: functional; details: Homo sapiens
Procedure, shortened: as §1

[4] = tested on: NCI-H23; experiment: Growth inhibitory activity was determined against NCI-H23 cancer cell line of non-small cell lung cancer; format: functional, Homo sapiens
Procedure, shortened: as §1

[5] = target: T1, M-phase inducer phosphatase 1; experiment: Inhibitory activity tested against cell division cycle 25A (assay using fluorescein diphosphate (FDP) as substrate)
Procedure, shortened: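 Recombinant human GST-Cdc25A fusion protein, each batch calibrated so that FDP was dephosphorylated linearly over 20 min. Fluorescein diphosphate was the substrate. Reactions ran 15 min at 25 °C in the dark and were stopped with sodium orthovanadate. IC50 came from at least two independent runs, each in triplicate.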

[6] = tested on: LOX IMVI; experiment: Growth inhibitory activity was determined against LOX IMVI cancer cell line of melanoma; format: functional, Homo sapiens
Procedure, shortened: as §1

[7] = tested on: A549; experiment: Growth inhibitory activity was determined against A549/ATCC cancer cell line of non-small cell lung cancer; format: functional, Homo sapiens
Procedure, shortened: as §1

[8] = tested on: U-251; experiment: Growth inhibitory activity was determined against U-251 cancer cell line of CNS cancer; format: functional; details: Homo sapiens
Procedure, shortened: as §1

[9] = tested on: BT-549 (Homo sapiens); experiment: Growth inhibitory activity was determined against BT-549 cancer cell line of Breast cancer
[10] = tested on: T47D; experiment: Growth inhibitory activity was determined against T-47D cancer cell line of Breast cancer; format: functional, Homo sapiens
Procedure, shortened: as §1

[11] = tested on: OVCAR-8; experiment: Growth inhibitory activity was determined against OVCAR-8 cancer cell line of Ovarian cancer; format: functional; details: Homo sapiens
Procedure, shortened: as §1

[12] = tested on: OVCAR-3; experiment: Growth inhibitory activity was determined against OVCAR-3 cancer cell line of Ovarian cancer; format: functional; details: Homo sapiens
Procedure, shortened: as §1

[13] = tested on: UO-31; experiment: Growth inhibitory activity was determined against UO-31 cancer cell line of Renal cancer; format: functional; details: Homo sapiens
Procedure, shortened: as §1

[14] = tested on: SK-MEL-5; experiment: Growth inhibitory activity was determined against SK-MEL-5 cancer cell line of melanom; format: functional; details: Homo sapiens
Procedure, shortened: as §1

[15] = tested on: NCI/ADR-RES; experiment: Growth inhibitory activity was determined against NCI/ADR-RES cancer cell line of Breast cancer; format: functional, Homo sapiens
Procedure, shortened: as §1

[16] = tested on: HT-29; experiment: Growth inhibitory activity was determined against HT-29 cancer cell line colon cancer; format: functional, Homo sapiens
Procedure, shortened: as §1

[17] = tested on: PC-3; experiment: Growth inhibitory activity was determined against PC-3 cancer cell line of Prostate cancer; format: functional; details: Homo sapiens
Procedure, shortened: as §1

[18] = tested on: NCI-H522; experiment: Growth inhibitory activity was determined against NCI-H522 cancer cell line of non-small cell lung cancer; format: functional; details: Homo sapiens
Procedure, shortened: as §1

[19] = tested on: SF-539; experiment: Growth inhibitory activity was determined against SF-539 cancer cell line of CNS cancer; format: functional; details: Homo sapiens
Procedure, shortened: as §1

[20] = tested on: COLO 205; experiment: Growth inhibitory activity was determined against COLO 205 cancer cell line colon cancer; format: functional, Homo sapiens
Procedure, shortened: as §1

[21] = tested on: 786-0; experiment: Growth inhibitory activity was determined against 786-0 cancer cell line of Renal cancer; format: functional; details: Homo sapiens
Procedure, shortened: as §1

[22] = tested on: SF-268; experiment: Growth inhibitory activity was determined against SF-268 cancer cell line of CNS cancer; format: functional; details: Homo sapiens
Procedure, shortened: as §1

[23] = target: T2, Receptor-type tyrosine-protein phosphatase C (Homo sapiens, UniProt P08575); experiment: Inhibitory activity tested against Human CD45 Phosphatase (assay using p-nitrophenyl phosphate (pNPP) as substrate)
T2 sequence (P08575 whole entry): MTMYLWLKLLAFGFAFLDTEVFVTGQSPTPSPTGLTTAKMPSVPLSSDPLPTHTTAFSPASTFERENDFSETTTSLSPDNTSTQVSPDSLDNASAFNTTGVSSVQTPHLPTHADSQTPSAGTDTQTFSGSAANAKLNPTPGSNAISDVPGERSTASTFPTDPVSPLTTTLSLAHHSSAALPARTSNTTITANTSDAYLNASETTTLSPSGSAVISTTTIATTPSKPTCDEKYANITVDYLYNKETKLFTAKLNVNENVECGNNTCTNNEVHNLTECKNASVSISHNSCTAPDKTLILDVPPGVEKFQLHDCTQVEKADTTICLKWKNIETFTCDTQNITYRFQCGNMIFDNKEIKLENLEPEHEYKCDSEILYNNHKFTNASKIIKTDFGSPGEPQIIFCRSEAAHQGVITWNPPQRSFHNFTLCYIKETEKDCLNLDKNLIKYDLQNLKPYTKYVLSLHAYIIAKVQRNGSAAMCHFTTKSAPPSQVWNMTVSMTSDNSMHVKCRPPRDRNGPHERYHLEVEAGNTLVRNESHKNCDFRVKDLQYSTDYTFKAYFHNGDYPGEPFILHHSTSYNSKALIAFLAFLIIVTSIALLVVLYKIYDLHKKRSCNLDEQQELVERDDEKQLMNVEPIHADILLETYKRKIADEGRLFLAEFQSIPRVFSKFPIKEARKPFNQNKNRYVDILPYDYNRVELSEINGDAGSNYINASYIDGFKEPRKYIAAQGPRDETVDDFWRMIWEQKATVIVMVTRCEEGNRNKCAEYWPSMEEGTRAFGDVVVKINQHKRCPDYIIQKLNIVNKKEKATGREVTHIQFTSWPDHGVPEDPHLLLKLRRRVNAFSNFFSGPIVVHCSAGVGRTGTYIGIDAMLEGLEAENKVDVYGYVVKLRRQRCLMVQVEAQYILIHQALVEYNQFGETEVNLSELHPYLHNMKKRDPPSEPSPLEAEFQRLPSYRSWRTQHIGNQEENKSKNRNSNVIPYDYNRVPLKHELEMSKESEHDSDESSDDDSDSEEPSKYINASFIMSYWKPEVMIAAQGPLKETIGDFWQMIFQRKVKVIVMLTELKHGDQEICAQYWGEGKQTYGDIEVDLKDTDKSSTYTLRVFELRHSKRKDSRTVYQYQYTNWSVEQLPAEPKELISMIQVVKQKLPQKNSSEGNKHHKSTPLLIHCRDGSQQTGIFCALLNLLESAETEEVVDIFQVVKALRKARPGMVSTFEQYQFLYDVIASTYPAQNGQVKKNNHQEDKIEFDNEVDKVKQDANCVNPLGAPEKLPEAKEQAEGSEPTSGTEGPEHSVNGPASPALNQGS

[24] = tested on: PC-3; experiment: Growth inhibitory activity PC-3 cancer cell line of Prostate cancer; format: functional; details: Homo sapiens
Procedure, shortened: as §1

[25] = tested on: SN12C; experiment: Growth inhibitory activity was determined against SN12C cancer cell line of renal cancer; format: functional; details: Homo sapiens
Procedure, shortened: as §1

[26] = tested on: 786-0; experiment: Growth inhibitory activity was determined against 786-0 cancer cell line of renal cancer; format: functional; details: Homo sapiens
Procedure, shortened: as §1

[27] = target: Receptor-type tyrosine-protein phosphatase C, CD45 (Homo sapiens) (UniProt P08575); experiment: Inhibitory activity tested against human CD45 (receptor-type tyrosine-protein phosphatase C)
[28] = tested on: UO-31; experiment: Growth inhibitory activity was determined against UO-31 cancer cell line of renal cancer; format: functional; details: Homo sapiens
Procedure, shortened: as §1

[29] = tested on: SK-MEL-5; experiment: Growth inhibitory activity was determined against SK-MEL-5 cancer cell line of melanoma; format: functional, Homo sapiens
Procedure, shortened: as §1

- IC50 [1]: 7.8 µM
Compound: CC1=CC[C@H]2C(C)(C)CCC[C@]2(C)[C@H]1C(C)[C@H](OS(=O)(=O)O)[C@H](C)CCCc1ccoc1 (stereo partly drawn)

- GI50 ([2]; Homo sapiens, HCC 2998): 18.8 µM
- GI50 ([4]; Homo sapiens, NCI-H23): 19 µM
- IC50 [5]: 5.9 µM
- GI50 ([7]; Homo sapiens, A549): 10.8 µM
- GI50 [8]: 14 µM
- GI50 ([9]; Homo sapiens, BT-549): 13 µM
- GI50 ([10]; Homo sapiens, T47D): 16.9 µM
- GI50 [11]: 13.5 µM
- GI50 [12]: > 25 µM
- GI50 [14]: > 25 µM
- GI50 ([16]; Homo sapiens, HT-29): 15.7 µM
- GI50 [17]: 16 µM
- GI50 [18]: > 25 µM
- GI50 ([20]; Homo sapiens, COLO 205): > 25 µM
- GI50 [21]: 18.5 µM
Compound: CC(C)CCC[C@@H](C)[C@H]1CC[C@H]2[C@H](CC(=O)O)[C@@H]([C@@]3(C)CCCCC3=O)CC[C@]12C
- GI50 [3]: 13.4 µM
- GI50 ([6]; Homo sapiens, LOX IMVI): 16.7 µM
- GI50 [13]: > 25 µM
- GI50 ([15]; Homo sapiens, NCI/ADR-RES): 14.6 µM
- GI50 [19]: > 25 µM
- GI50 [22]: > 25 µM

- GI50 [2]: 4.77 µM
- GI50 [4]: 5.85 µM
- IC50 [5]: 1.9 µM
- IC50 [23]: 8.6 µM
- GI50 [7]: 4.35 µM
- GI50 [8]: 4.35 µM
- GI50 [24]: 6.88 µM
- GI50 [9]: 6.2 µM
- GI50 [10]: 9.27 µM
- GI50 [11]: 8.02 µM
- GI50 [12]: 5.19 µM
- GI50 [16]: 5.18 µM
- GI50 [26]: 7.18 µM
- IC50 [27]: 8.6 µM
- GI50 [20]: 5.55 µM
- GI50 [29]: 7.71 µM
Compound: CC(C)CCCC(C)[C@H]1CC[C@H]2[C@H](CC(=O)O)[C@@H](C(C)CCCCC#N)CC[C@]12C (stereo in doubt; 22)
- GI50 [6]: 4.69 µM
- GI50 [25]: 6.46 µM
- GI50 [15]: 8.2 µM
- GI50 [19]: 5.01 µM
- GI50 [28]: 8.74 µM
